The source of these data is PMC7810372 (Science Advances, 2021).

Assay [1] concerns MDA231 BAX/BAK knockdown (siRNA) cells. The assay is described as follows: Drug screen and low-throughput cell viability. The assay is classed as cell-based, human. Particulars: 48 hr treatment, CellTiter-Glo % survival, BAX/BAK KD versus control. In general terms: In ATP-based viability assays light output follows the ATP content of the culture.
The next assay deals with BT-549 cells. The assay is described as follows: Extracellular flux assay, ECAR. The assay is classed as cell-based, human. Conditions: 2 µM, 24 hrs. In outline: (§1)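 Seahorse XF96: cells were seeded for 24 h, then treated for a further 24 h. One hour before the run they were changed to XF Base medium, pH 7.4, with 1 mM L-glutamine. ECAR was read three times at baseline and three times after each sequential injection of glucose (10 mM), oligomycin (1 µM) and 2-DG (50 mM). Readings were protein-normalized, baseline-subtracted and expressed as fold change versus DMSO.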

The subject of a further assay is aldolase in BT-549 cells. The assay is described as follows: Aldolase activity assay. Particulars: 24 hr treatment. The format is cell-based, human. In outline:
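Cells (1×10^6 for MDA231) were exposed to test compound for 24 h. Aldolase or GAPDH activity was then measured with a commercial kit following the maker's protocol. Values were normalized to protein concentration and expressed as fold change relative to DMSO.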

The target in another assay is T1, HDAC6 (Homo sapiens, UniProt Q9UBN7).
T1 sequence (Q9UBN7 1-1215): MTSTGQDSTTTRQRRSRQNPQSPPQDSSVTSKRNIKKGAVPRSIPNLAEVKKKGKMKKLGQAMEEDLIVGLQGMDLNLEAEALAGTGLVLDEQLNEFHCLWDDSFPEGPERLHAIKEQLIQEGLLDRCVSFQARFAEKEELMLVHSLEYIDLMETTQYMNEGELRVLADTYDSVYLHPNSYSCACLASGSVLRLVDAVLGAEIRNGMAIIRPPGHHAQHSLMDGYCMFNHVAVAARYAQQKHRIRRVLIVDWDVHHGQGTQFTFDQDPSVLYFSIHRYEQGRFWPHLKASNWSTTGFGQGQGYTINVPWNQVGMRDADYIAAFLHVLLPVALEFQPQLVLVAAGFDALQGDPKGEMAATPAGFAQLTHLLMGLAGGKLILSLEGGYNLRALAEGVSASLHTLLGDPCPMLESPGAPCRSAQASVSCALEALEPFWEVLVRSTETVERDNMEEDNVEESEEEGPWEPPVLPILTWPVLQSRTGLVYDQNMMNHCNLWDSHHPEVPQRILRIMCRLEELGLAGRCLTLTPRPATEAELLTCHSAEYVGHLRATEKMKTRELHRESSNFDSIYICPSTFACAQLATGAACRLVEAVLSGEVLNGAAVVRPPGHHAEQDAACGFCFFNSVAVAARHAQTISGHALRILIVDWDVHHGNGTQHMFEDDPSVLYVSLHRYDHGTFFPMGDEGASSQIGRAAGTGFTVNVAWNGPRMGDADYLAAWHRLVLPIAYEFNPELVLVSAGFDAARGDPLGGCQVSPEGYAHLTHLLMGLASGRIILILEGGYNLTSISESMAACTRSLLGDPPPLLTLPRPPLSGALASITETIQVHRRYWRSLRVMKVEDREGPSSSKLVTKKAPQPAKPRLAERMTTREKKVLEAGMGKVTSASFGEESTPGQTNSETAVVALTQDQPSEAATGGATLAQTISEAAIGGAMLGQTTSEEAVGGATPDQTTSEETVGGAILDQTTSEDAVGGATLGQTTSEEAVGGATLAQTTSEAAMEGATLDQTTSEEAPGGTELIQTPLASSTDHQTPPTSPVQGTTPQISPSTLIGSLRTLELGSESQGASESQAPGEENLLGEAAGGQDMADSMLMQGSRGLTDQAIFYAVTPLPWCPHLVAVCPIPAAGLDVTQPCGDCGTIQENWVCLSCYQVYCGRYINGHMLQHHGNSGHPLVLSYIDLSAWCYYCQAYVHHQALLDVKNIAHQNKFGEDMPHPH
In words: HDAC inhibitory assay. The assay is classed as biochemical.

The target of the next assay is HDAC1 (Homo sapiens, UniProt Q13547). The assay is described as follows: HDAC inhibitory assay. The assay is classed as biochemical.
Chain of HDAC1 (Q13547 whole entry): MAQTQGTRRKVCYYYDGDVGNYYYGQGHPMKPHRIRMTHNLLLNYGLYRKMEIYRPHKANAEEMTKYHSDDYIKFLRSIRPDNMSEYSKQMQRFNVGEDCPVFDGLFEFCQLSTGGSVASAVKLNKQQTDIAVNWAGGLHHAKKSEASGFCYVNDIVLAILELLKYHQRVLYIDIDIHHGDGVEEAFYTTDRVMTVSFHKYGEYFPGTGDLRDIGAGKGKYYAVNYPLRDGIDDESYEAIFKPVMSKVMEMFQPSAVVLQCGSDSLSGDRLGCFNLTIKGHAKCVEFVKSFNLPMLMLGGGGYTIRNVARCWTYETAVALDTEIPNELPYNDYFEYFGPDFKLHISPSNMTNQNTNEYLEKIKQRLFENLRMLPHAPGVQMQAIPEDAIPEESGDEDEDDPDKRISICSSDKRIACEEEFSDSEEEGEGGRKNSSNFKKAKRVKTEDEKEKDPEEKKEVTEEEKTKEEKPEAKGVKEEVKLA
The next assay addresses T2, HDAC7 (Homo sapiens, UniProt Q8WUI4).
T2 sequence (Q8WUI4 1-952): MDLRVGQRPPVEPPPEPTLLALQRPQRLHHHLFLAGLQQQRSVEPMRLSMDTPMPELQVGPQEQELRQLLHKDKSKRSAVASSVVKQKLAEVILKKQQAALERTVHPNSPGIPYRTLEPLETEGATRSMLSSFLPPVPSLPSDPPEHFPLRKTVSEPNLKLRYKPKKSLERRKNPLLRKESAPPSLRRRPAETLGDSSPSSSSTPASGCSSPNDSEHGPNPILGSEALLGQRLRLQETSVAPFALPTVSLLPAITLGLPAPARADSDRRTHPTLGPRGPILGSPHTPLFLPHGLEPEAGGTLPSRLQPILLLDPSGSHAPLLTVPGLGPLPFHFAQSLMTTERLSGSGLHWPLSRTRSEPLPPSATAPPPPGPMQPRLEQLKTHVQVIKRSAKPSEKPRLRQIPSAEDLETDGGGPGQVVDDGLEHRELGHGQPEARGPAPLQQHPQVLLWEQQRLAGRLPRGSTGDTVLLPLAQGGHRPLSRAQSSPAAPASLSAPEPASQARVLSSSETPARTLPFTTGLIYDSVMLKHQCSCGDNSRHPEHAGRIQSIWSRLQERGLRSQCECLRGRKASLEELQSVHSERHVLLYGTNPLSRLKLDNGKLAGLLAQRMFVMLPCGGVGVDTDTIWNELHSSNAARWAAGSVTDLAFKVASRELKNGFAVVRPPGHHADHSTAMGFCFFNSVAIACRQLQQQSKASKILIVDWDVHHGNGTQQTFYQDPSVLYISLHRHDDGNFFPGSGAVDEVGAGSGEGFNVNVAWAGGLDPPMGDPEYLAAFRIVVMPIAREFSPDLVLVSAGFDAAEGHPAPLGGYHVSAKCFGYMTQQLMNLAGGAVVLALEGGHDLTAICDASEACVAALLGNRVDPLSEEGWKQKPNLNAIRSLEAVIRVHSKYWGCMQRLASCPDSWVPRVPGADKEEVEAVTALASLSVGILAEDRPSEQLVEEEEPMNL
In words: HDAC inhibitory assay. The format is biochemical.

For the next assay, the target named is T3, HDAC8 (Homo sapiens, UniProt Q9BY41).
T3 sequence (Q9BY41 1-377): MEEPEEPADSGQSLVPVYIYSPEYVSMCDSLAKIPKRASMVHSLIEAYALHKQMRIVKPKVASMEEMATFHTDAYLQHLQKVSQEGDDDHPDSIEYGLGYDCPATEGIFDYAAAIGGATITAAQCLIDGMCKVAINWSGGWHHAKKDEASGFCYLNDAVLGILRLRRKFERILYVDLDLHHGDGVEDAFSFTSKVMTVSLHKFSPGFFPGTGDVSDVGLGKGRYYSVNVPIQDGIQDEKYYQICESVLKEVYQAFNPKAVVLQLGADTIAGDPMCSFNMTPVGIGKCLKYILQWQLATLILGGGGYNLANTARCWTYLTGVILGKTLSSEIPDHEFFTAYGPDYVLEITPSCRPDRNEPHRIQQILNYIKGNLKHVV
In words: HDAC inhibitory assay. The assay is classed as biochemical.

A further assay relates to MDA231 cells. The assay is described as follows: Extracellular flux assay, ECAR. Conditions: 2 µM, 24 hrs. The format is cell-based, human. The gist of the method:
as §1

Assay [2] concerns glucose transporter 1, hexokinase II. Conditions: cited from earlier work.

With `CN(C)CC[C@H](CSc1ccccc1)Nc1ccc(S(=O)(=O)NC(=O)c2ccc(N3CCN(Cc4ccccc4-c4ccc(Cl)cc4)CC3)cc2)cc1[N+](=O)[O-]` [ABT-737], the “response to apoptosis-inducing agents” value in assay [1] was “broadly resistant”.

For `O=C(CCCCCCNC(=O)c1cnc(N(c2ccccc2)c2ccccc2Cl)nc1)NO` [ACY-241], the “glycolysis and glycolytic capacity (ECAR)” value in the assay with BT-549 cells (1 µM) is listed as “confirmed all the above results”.

Regarding `O=C(CCCCCCNC(=O)c1cnc(N(c2ccccc2)c2ccccc2)nc1)NO` [ACY-1215], the aldolase enzymatic activity result with aldolase in BT-549 cells was “reduced aldolase activity”.

In the case of `O=C(CCCCCCC(=O)Nc1ccccc1)NO` [SAHA, suberoylanilide hydroxamic acid], the “inhibition of HDAC activity” value against HDAC6, against HDAC1, on HDAC7 and at HDAC8 was “inhibits the activity” throughout.

Turning to `COc1cc([C@@H]2c3cc4c(cc3[C@@H](O[C@@H]3O[C@@H]5CO[C@@H](C)O[C@H]5[C@H](O)[C@H]3O)[C@H]3COC(=O)[C@H]23)OCO4)cc(OC)c1O` [etoposide], in assay [1], the “response to apoptosis-inducing agents” value is reported as “broadly resistant”.

As for `O=C(CCCCCCC(=O)Nc1ccc([C@H]2O[C@@H](CSc3nc(-c4ccccc4)c(-c4ccccc4)o3)C[C@@H](c3ccc(CO)cc3)O2)cc1)NO` [tubacin], in the assay with MDA231 cells, the “extracellular acidification rate (ECAR)” value is on record as “reduction”. In addition, the “glycolysis and glycolytic capacity (ECAR)” value with BT-549 cells is on record as “confirmed all the above results”.

Consider `CCCC(CCC)C(=O)O` [valproate], for which, in assay [2], the “glucose transporter 1” value is reported as “reduction in the glucose transporter 1” and the “hexokinase II activity” value was “reduction in hexokinase II activity”.
